Source: PubChem BioAssay
Lmaj promast: reduces viability of Leishmania major promastigotes | resazurin fluorescence viability | inhibition, % at 10 µM | AID 1063 | 200,000 compounds, 9% hits; in the data active = inhibition above about 50%;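 note: promastigotes grown with compound for 44 hours at 28 °C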
WT yeast gro inh: growth inhibition of WT yeast, mitochondrial fusion screen | mitochondrial fusion phenotypic screen, WT strain | inhibition, % at 10 µM | 190,000 compounds, 2.1% hits | AID 1362; in the data active = inhibition above about 58%; tested in S. cerevisiae
PMI activator: phosphomannose isomerase (human) activation; 190,000 compounds, 0.005% hits; activation factor at 20 µM; P34949; purified human PMI, coupled resazurin fluorescence, 20 min; hits give high values; 1 = vehicle control, 0 substrate-free wells;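 active = activation factor of 2 or more at 20 µM, relative to plate controls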
PMI act satM6P: increases human PMI activity with near-saturating mannose 6-phosphate; 190,000 compounds, 0.34% hits; coupled PMI enzyme assay, resazurin fluorescence, 20 min; hits give high values; 1 = untreated enzyme, 0 = substrate-free blank; P34949; activation factor at 20 µM;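 active = activation factor of 2 or more at 20 µM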
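assay system = human phosphomannose isomerase with PGI, G6PDH, diaphorase coupling enzymes | quantity = 15 ng/mL PMI | incubation = enzyme reaction with compound 20 min at room temperature | medium = HEPES pH 7.4 buffer with MgCl2 and Tween-20 | compound dosing = one concentration, 20 µM, in 1% DMSO | measured by = Diaphorase-driven resazurin-to-resorufin fluorescence, excitation 544, emission 590 nm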
m-calpain inh: inhibitors of pig calpain II; purified calpain II, fluorogenic peptide substrate, 30 min; inhibition, % at 16 µM; 220,000 compounds, 0.37% hits; AID 1236;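 active = inhibition above about 50%, limit read from the data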
Rad51 HR inh: blocks human Rad51 in homologous recombination. hRad51 DNA strand exchange, fluorescence dequenching. inhibition, % at 10 µM. 200,000 compounds, 0.085% hits. AID 1385;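 active = inhibition above 40% at the single screening dose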;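 note: 0% = DMSO control wells and 100% = blanks with heterologous ssDNA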
Target sequence (Q06609 whole entry, looked up): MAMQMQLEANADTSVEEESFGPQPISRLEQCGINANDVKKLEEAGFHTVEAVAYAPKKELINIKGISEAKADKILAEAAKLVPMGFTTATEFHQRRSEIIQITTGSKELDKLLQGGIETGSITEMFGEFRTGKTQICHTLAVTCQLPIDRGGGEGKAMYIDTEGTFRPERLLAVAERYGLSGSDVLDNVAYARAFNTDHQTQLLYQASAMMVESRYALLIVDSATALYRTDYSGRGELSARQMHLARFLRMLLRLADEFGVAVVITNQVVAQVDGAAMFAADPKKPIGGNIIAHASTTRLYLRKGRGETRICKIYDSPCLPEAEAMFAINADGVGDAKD
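System: human Rad51 nucleoprotein filaments preassembled on unlabelled ssDNA. Reagent: labelled 47-mer dsDNA for strand exchange. Schedule: 30-min compound preincubation and 15-min exchange, both room temperature. Measured by: FRET fluorescence dequenching, excitation 485 nm, emission 520 nm. Read-out: Fluorescence-based percent inhibition, control- and blank-normalised. Benchmarks: plate controls and plate blanks.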
* = called active by the depositor; i = inactive; / = not tested or not shown. An excerpt weighted towards active compounds, which were near 9.8% of everything screened.

SMILES | Lmaj promast | WT yeast gro inh | PMI activator | PMI act satM6P | m-calpain inh | Rad51 HR inh
Fc1cccc(NC(=S)N2CCn3cccc3C2c2cccnc2)c1 (centres undefined) | 92* | 5 | 0.9 | 0.8 | -7 | 5
COc1cc(OC)cc(-c2cc3nc4c(c(N5CCN(c6ncccn6)CC5)n3n2)CCCC4)c1 | 52* | 4 | 1 | 1 | -75 | 0
Nc1nc(-c2ccccc2)nn1S(=O)(=O)c1ccccc1 | 3 | 0 | 0.9 | 0.9 | -13 | 7
c1ccc(C2=NNC(=NC3CC3)SC2)cc1 | -5 | 30 | 1 | 1.2 | -7 | -4
CC(C)Nc1nc(Cl)nc(NCCOc2ccccc2)n1 | 20 | -2 | 0.9 | 1 | -5 | 1
O=C(CSc1c2c(nc3cc(Cl)ccc13)CCCC2)NCCCN1CCOCC1 | 32 | 2 | 1 | 1 | 21 | -1
CCOC(=O)c1c(C)nc2sc3c(=O)n(-c4ccc(C(C)=O)cc4)nnc3c2c1-c1ccc(Cl)cc1 | 54* | 13 | 0.9 | 0.9 | -72 | 2
CCC(C)(C(=O)NC1CCCCC1)N(C(=O)CC1NC(=O)NC1=O)c1c(C)n(C)n(-c2ccccc2)c1=O (centres undefined) | -8 | 1 | 1 | 0.9 | -18 | 22
Cc1nn(C(C)(C)C)c(OC(=O)c2cccs2)c1Sc1ccccc1 | 2 | 83* | 0.9 | 0.9 | -4 | -1
COc1ccc(-c2cc3nc(-c4ccccc4)cc(N4CCCC(O)C4)n3n2)cc1 (centres undefined) | 32 | 68* | 0.9 | 0.9 | i | -13
CC(Oc1ccc(Cl)cc1Cl)c1ccnc2nc(N3CCOCC3)nn12 (centres undefined) | 10 | 75* | 0.9 | 1 | -14 | 16
CCOC(=O)C1CN(S(C)(=O)=O)c2cc(CC(=O)OC)ccc2O1 (centres undefined) | 2 | -11 | 1.1 | 1.1 | -4 | 4
CN1CCCC(C#CC(O)(c2ccccc2)c2ccccc2)C1 (centres undefined) | 78* | -19 | 1.1 | 1.1 | 18 | 24
Cc1c(N2C(=O)CS/C2=N\N=C\c2ccc(Cl)cc2)c(=O)n(-c2ccccc2)n1C | 77* | 18 | 1 | 1 | 21 | -5
C=CCn1c(SCC(=O)NC2CCS(=O)(=O)C2)nnc1-c1cc2c(s1)CCC(CC)C2 (centres undefined) | -1 | -9 | 0.9 | 0.9 | -3 | 2
Cc1cc(C(=O)N/N=C/c2cc(Br)ccc2OC(=O)c2ccccc2Cl)n[nH]1 | 98* | -3 | 1 | 1 | -31 | -10
CCN(CC)c1ccc2cc(-c3nnc(-c4ccncc4)o3)c(=O)oc2c1 | 68* | 11 | 1 | 1.1 | -246 | 1
CN(CCCC[C@H](CNCc1ccc(-c2ccccc2)cc1)N1C[C@H](c2ccccc2)N(CCc2ccc(Cl)c(Cl)c2)C(=O)C1=O)Cc1ccc(-c2ccccc2)cc1 | / | / | / | / | -7 | -2
O=C(COC(=O)c1ccc(S(=O)(=O)N2CCOCC2)cc1)NCc1cccs1 | -4 | -2 | 1 | 1.1 | 0 | 21
Cc1cc(C)c2c(c1)[C@@H]1C=CC[C@@H]1[C@H](c1ccc(S(=O)(=O)N3CCOCC3)cc1)N2 | 4 | 3 | 1.5 | 2.2* | -26 | /
Cc1ccccc1NC(=S)N/N=C1\CC(C)(C)Oc2ccc(O)cc21 | 84* | -6 | 0.9 | 1 | -113 | 4
COc1ccc2c(c1)CC/C(=C\c1ccc(OC)c(Cn3cccn3)c1)C2=O | 98* | 38 | 0.7 | 0.8 | -6 | -2
O=C(COc1ccccc1[N+](=O)[O-])c1ccccc1 | 99* | -7 | 1 | 0.9 | 8 | -8
OCCC1CN(Cc2cnc(N3CCOCC3)s2)CCN1C1CCCC1 (centres undefined) | -1 | -1 | 1 | 1 | -20 | /
Cc1[nH]c2ccccc2c1/C=N/NC(=O)c1cccc(F)c1 | 0 | -14 | 0.9 | 0.8 | -18 | 1
CCn1c(C)nc2cc(C(=O)N/N=C/c3ccccc3)ccc21 | -5 | 15 | 1.1 | 1.1 | -8 | /
c1ccc(-c2csc(N3CCOCC3)n2)cc1 | 3 | 1 | 0.9 | 0.9 | -51 | 2
COc1ccc2c(c1)CC/C(=C\c1ccc(OC)c(Cn3nc(C)cc3C)c1)C2=O | 8 | 19 | 0.8 | 0.9 | -39 | -3
O=C(c1ccc(Cl)c(S(=O)(=O)N2CCCC2)c1)N1CCN(c2ncccn2)CC1 | -2 | -4 | 1 | 1 | -36 | 16
